Activity calls are given as the source filed them. The rule behind the calls is not given here.
Assays:
Aorta [1] = test: Antiangiogenic activity in Wistar rat thoracic aortic rings assessed as inhibition of microvessel sprouting at 25 uM after 7 days by phase-contrst microscopy; format: functional; details: 168 h
Summary of the method: (§1)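 Thoracic aorta from six-week-old SPF male Wistar rat, everted, cut into 1-mm rings, embedded in porcine tendon collagen gel (30 min, 37 °C). Rings overlaid with RPMI 1640 plus 1% TIS+ containing compound doses or DMSO; 7 days at 37 °C, 5% CO2. Sprout length from cut end to capillary mid-point by phase-contrast microscopy; mean ± SD, n = 6.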

HUVEC [2] = test: Antiangiogenic activity in HUVEC assessed as inhibition of tubule formation at 20 uM after 12 hrs by inverted light microscopy; format: functional, cell-based; details: Homo sapiens
Summary of the method: (§2)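 Cells suspended in HuMedia EG2 with graded doses or DMSO vehicle, seeded onto solidified Matrigel and incubated 12 h at 37 °C, 5% CO2. Capillary-like tube length measured microscopically against vehicle control; mean ± SD, n = 5.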

Aorta [3] = test: Antiangiogenic activity in Wistar rat thoracic aortic rings assessed as inhibition of microvessel sprouting after 7 days by phase-contrst microscopy; format: functional, tissue-based; summary of the method: as §1
[4] = biological target: T1, Mitogen-activated protein kinase; ERK1/ERK2 (Homo sapiens) (UniProt P27361+P28482); test: Inhibition of VEGF-induced Erk1/2 phosphorylation in HUVEC pretreated for 60 mins prior VEGF stimulation measured after 10 mins by Western blotting; format: protein assay
T1 sequence (P27361 whole entry, looked up): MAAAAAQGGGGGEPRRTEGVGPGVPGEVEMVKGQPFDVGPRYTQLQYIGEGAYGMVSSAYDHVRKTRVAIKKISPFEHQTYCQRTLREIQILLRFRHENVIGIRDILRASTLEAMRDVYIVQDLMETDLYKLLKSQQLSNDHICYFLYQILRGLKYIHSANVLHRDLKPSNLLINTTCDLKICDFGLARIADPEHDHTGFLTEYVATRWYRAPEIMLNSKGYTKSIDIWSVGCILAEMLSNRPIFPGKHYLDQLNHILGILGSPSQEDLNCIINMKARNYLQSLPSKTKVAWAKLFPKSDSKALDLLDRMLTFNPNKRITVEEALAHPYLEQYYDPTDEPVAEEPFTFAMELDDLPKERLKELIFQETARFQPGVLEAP
T1 sequence (P28482 whole entry, looked up): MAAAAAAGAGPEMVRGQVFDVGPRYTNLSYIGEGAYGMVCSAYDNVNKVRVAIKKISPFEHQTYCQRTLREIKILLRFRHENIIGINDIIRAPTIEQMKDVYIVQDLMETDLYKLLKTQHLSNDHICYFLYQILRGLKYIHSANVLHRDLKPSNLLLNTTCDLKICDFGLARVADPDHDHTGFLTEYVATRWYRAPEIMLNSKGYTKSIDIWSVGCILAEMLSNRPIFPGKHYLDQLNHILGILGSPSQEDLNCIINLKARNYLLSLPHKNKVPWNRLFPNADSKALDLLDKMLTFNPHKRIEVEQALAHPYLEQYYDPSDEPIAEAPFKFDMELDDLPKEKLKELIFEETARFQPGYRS
Summary of the method: (§3)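 Cells pretreated 1 h with 0–10 µM compound or DMSO, then stimulated with VEGF (10 ng/mL) for 10 min, PBS-washed, lysed with M-PER, protein by microBCA. Blots probed for phospho-Erk1/2 or phospho-Akt (4 °C overnight) and total Erk1/2 or Akt (room temperature); chemiluminescent detection; mean ± SD, n = 3.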

HUVEC [5] = test: Inhibition of VEGF-induced Akt phosphorylation in HUVEC at 2.5 to 10 uM pretreated for 60 mins prior VEGF stimulation measured after 10 mins by Western blotting; format: cell-based; details: Homo sapiens; summary of the method: as §3
HUVEC [6] = test: Antiangiogenic activity in HUVEC assessed as inhibition of tubule formation at 5 uM after 12 hrs by inverted light microscopy; format: functional, cell-based; details: Homo sapiens; summary of the method: as §2
HUVEC [7] = test: Antiangiogenic activity in HUVEC assessed as inhibition of VEGF-induced cell migration at 50 uM after 6 hrs by boyden chamber assay; format: functional, cell-based; details: Homo sapiens
HUVEC [8] = test: Antiangiogenic activity in HUVEC assessed as inhibition of tubule formation after 12 hrs by inverted light microscopy; format: functional, cell-based; details: Homo sapiens; summary of the method: as §2
HUVEC [9] = test: Antiangiogenic activity in HUVEC assessed as inhibition of cell proliferation after 72 hrs by WST-8-based spectrophotometry; format: functional; details: Homo sapiens
Summary of the method: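 Cells seeded in HuMedia EG2, 24 h at 37 °C, 5% CO2, then fresh medium with graded doses or DMSO vehicle for 72 h. Proliferation read by WST-8 at 450 nm; mean ± SD, n = 5; IC50 from dose–response.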

[10] = biological target: T1, Mitogen-activated protein kinase; ERK1/ERK2 (Homo sapiens); test: Inhibition of VEGF-induced Erk1/2 phosphorylation in HUVEC at 2.5 to 10 uM pretreated for 60 mins prior VEGF stimulation measured after 10 mins by Western blotting; format: protein assay; details: TDE = time-dependent effect; summary of the method: as §3

SMILES	inhibition at 25 µM (Aorta [1])	also measured
C=C1C(=O)O[C@@H]2C[C@@H]3[C@]4(CC[C@]5(C)[C@@H]([C@H](C)CC/C=C(\C)COC(=O)c6ccncc6)CC[C@@]35C)C[C@]4(CCC(=O)OC)[C@H]12	10%	
C=C1C(=O)O[C@H]2C[C@@H]3[C@@]4(CC[C@]5(C)[C@H]([C@@H](C)CC/C=C(\C)C=O)CC[C@@]35C)C[C@]4(CCC(=O)OC)[C@@H]12 [CORONALOLIDE METHYL ESTER]	10%	
C=C1C(=O)O[C@@H]2C[C@@H]3[C@]4(CC[C@]5(C)[C@@H]([C@H](C)CC/C=C(\C)COC(=O)c6ccc7ccccc7n6)CC[C@@]35C)C[C@]4(CCC(=O)OC)[C@H]12	10%	
C=C1C(=O)O[C@@H]2C[C@@H]3[C@]4(CC[C@]5(C)[C@@H]([C@H](C)CC/C=C(\C)C=O)CC[C@@]35C)C[C@]4(CCC(=O)NC(C)(C)C)[C@H]12	10%	
C=C1C(=O)O[C@@H]2C[C@@H]3[C@]4(CC[C@]5(C)[C@@H]([C@H](C)CC/C=C(\C)CO)CC[C@@]35C)C[C@]4(CCC(=O)OC)[C@H]12 [SOOTEPIN A]	10%	
C=C1C(=O)O[C@@H]2C[C@@H]3[C@]4(CC[C@]5(C)[C@@H]([C@H](C)CC/C=C(\C)C=O)CC[C@@]35C)C[C@]4(CCC(=O)N[C@@H](Cc3ccccc3)C(=O)OC)[C@H]12	10%	
C=C(C)[C@@H]1CC[C@@H]2[C@]3(CC[C@]4(C)[C@@H]([C@H](C)CCC=C(C)C)CC[C@@]24C)C[C@]13CCC(=O)O [SOOTEPIN E]	92%	
C=C1C(=O)O[C@@H]2C[C@@H]3[C@]4(CC[C@]5(C)[C@@H]([C@H](C)CCC=C(C)C)CC[C@@]35C)C[C@]4(CCC(=O)OC)[C@H]12 [TUBIFEROLIDE METHYL ESTER]	40%	
C=C1C(=O)O[C@@H]2C[C@@H]3[C@]4(CC[C@]5(C)[C@@H]([C@H](C)CCC=C(C)C)CC[C@@]35C)C[C@]4(CCC(=O)O)[C@H]12 [SOOTEPIN B]	100%	inhibition (HUVEC [2]): Active; inhibition (Aorta [3]): Dose-dependent effect; IC50 (Aorta [3]; 168 h): 4.46 µM; inhibition [4]: Dose-dependent effect; inhibition (HUVEC [5]): inactive; inhibition (HUVEC [6]): Active; Activity (HUVEC [7]): inactive; IC50 (HUVEC [8]): 11.2 µM; inhibition (HUVEC [8]): Dose-dependent effect; Activity (HUVEC [9]): Dose-dependent effect; IC50 (HUVEC [9]): 1.2 µM; inhibition [10]: tde
C=C1C(=O)O[C@@H]2C[C@@H]3[C@]4(CC[C@]5(C)[C@@H]([C@H](C)CC/C=C(\C)C=O)CC[C@@]35C)C[C@]4(CCC(=O)O)[C@H]12 [CORONALOLIDE]	85%	
C=C1C(=O)O[C@@H]2C[C@@H]3[C@]4(CC[C@]5(C)[C@@H]([C@H](C)CC/C=C(\C)COC(=O)c6ccccc6)CC[C@@]35C)C[C@]4(CCC(=O)OC)[C@H]12	10%	
C=C1C(=O)O[C@@H]2C[C@@H]3[C@]4(CC[C@]5(C)[C@@H]([C@H](C)CC/C=C(\C)C=O)CC[C@@]35C)C[C@]4(CCC(=O)N3C(=O)CCC3=O)[C@H]12	10%	
C=C1C(=O)O[C@@H]2C[C@@H]3[C@]4(CC[C@]5(C)[C@@H]([C@H](C)CC/C=C(\C)C=O)CC[C@@]35C)C[C@]4(CCC(=O)NCCCC)[C@H]12	10%	
C=C1C(=O)O[C@@H]2C[C@@H]3[C@]4(CC[C@]5(C)[C@@H]([C@H](C)CC/C=C(\C)C=O)CC[C@@]35C)C[C@]4(CCC(=O)Oc3ccccc3)[C@H]12	10%	
